Data taken from BindingDB's records for doi:10.1021/jm970240y (Sanofi Recherche, 1997).

What follows are compounds tested against Integrin alpha-IIb/beta-3 (Homo sapiens, UniProt P08514+P05106) (assay: In vitro inhibition of ADP-induced (2.5 uM) human platelet aggregation.).
Chain of Integrin alpha-IIb/beta-3 (P05106 27-788 limits assumed): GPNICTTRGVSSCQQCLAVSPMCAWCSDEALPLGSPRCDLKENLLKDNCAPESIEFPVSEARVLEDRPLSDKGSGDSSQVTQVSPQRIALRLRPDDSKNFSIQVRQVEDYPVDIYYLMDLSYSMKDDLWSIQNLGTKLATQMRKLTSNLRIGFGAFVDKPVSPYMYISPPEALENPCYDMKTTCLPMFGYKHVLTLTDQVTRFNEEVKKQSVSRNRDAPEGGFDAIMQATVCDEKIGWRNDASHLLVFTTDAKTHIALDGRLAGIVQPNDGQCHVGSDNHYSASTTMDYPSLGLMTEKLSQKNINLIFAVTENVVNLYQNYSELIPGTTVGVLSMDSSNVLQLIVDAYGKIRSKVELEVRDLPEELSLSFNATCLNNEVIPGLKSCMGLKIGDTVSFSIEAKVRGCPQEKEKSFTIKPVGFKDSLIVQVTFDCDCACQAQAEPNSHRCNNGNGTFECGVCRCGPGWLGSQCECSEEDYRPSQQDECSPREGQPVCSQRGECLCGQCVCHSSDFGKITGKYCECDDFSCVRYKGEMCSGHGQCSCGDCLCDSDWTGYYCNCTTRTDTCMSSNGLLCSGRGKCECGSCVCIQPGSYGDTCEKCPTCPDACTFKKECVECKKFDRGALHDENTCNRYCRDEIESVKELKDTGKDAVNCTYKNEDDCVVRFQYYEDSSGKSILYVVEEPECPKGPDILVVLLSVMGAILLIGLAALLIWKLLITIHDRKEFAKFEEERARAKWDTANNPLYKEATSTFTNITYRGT
Chain of Integrin alpha-IIb/beta-3 (P08514 32-887 limits assumed): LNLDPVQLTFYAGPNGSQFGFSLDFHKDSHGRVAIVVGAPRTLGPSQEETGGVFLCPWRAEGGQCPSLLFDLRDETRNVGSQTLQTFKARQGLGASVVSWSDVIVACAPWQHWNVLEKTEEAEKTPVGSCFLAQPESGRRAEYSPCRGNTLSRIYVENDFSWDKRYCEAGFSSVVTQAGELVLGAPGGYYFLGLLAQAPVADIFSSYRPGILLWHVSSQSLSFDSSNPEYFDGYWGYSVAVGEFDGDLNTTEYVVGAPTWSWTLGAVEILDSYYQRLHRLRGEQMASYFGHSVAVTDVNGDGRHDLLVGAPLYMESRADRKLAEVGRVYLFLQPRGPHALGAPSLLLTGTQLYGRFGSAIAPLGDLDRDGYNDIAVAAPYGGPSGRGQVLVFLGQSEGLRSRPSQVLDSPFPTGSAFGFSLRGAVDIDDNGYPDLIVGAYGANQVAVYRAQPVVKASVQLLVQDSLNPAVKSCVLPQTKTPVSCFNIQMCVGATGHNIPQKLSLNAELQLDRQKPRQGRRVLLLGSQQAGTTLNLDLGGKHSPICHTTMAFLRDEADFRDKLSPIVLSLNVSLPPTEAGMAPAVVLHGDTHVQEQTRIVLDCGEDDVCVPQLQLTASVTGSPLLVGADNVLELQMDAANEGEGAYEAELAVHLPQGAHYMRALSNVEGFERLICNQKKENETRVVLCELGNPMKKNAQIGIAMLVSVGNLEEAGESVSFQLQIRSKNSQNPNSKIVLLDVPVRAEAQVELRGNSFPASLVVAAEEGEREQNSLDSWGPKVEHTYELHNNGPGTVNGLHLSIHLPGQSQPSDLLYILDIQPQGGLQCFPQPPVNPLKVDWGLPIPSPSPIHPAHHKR
Chain of Integrin alpha-IIb/beta-3 (P08514 891-1039 limits assumed): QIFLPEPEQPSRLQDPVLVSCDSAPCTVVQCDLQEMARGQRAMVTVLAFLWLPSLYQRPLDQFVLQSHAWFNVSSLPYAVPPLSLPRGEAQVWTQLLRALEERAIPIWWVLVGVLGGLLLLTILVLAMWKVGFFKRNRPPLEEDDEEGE
Summary of the method: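 Human PRP from citrated blood (0.38% final) of unmedicated donors, spun 1000g 10 min; compound added in DMSO (0.01% final) 1 min before 2.5 μM ADP. Aggregation by Born method, measured as maximum curve height; percent inhibition calculated against vehicle-alone aggregation.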
For `CC(C)(C(=O)O)N1CCC(Nc2nc(-c3ccc(C(=N)N)cc3)cs2)CC1` [2-{4-[4-(4-Carbamimidoyl-phenyl)-thiazol-2-ylamino]-piperidin-1-yl}-2-methyl-propionic acid], the IC50 was over 10000 nM.
`COC(=O)CC(C(=O)O)N1CCC(Nc2nc(-c3ccc(C(=N)N)cc3)cs2)CC1` (configuration not stated) [2-{4-[4-(4-Carbamimidoyl-phenyl)-thiazol-2-ylamino]-piperidin-1-yl}-succinic acid 4-methyl ester] was tested, and the IC50 was 85 nM.
`CC(C(=O)O)N1CCC(Nc2nc(-c3ccc(C(=N)N)cc3)cs2)CC1` (configuration not stated) [2-{4-[4-(4-carbamimidoyl-phenyl)-thiazol-2-ylamino]-piperidin-1-yl}-propionic acid] was tested, and the IC50 was 250 nM.
`N=C(N)c1ccc(-c2csc(N(CCC(=O)O)C3CCN(CC(=O)O)CC3)n2)cc1` [3-[[4-(4-Carbamimidoyl-phenyl)-thiazol-2-yl]-(1-carboxymethyl-piperidin-4-yl)-amino]-propionic acid] gave an IC50 of 46 nM.
With `N=C(N)c1ccc(-c2csc(NC3CCN(CCC(=O)O)CC3)n2)cc1` [3-{4-[4-(4-carbamimidoyl-phenyl)-thiazol-2-ylamino]-piperidin-1-yl}-propionic acid] the IC50 was 1800 nM.
`N=C(N)c1ccc(-c2csc(NC3CCN(C(C(=O)O)c4ccccc4Cl)CC3)n2)cc1` (configuration not stated) [4-[4-(4-carbamimidoyl-phenyl)-thiazol-2-ylamino]-piperidin-1-yl}-(2-chloro-phenyl)-acetic acid] was tested, and the IC50 was 6000 nM.
For `N=C(N)c1ccc(-c2csc(N(CCCC(=O)O)C3CCN(CC(=O)O)CC3)n2)cc1` [4-[[4-(4-Carbamimidoyl-phenyl)-thiazol-2-yl]-(1-carboxymethyl-piperidin-4-yl)-amino]-butyric acid], the IC50 was 96 nM.
Work on `N=C(N)c1ccc(-c2csc(N(Cc3ccccc3)C3CCN(CC(=O)O)CC3)n2)cc1` [(4-{Benzyl-[4-(4-carbamimidoyl-phenyl)-thiazol-2-yl]-amino}-piperidin-1-yl)-acetic acid] yielded an IC50 of 230 nM.
For `CN(c1nc(-c2ccc(C(=N)N)cc2)cs1)C1CCN(CC(=O)O)CC1` [(4-{[4-(4-carbamimidoyl-phenyl)-thiazol-2-yl]-methyl-amino}-piperidin-1-yl)-acetic acid], the IC50 was 160 nM.
In the case of `N=C(N)c1ccc(-c2csc(N(CC(=O)O)C3CCN(CC(=O)O)CC3)n2)cc1` [[[4-(4-Carbamimidoyl-phenyl)-thiazol-2-yl]-(1-carboxymethyl-piperidin-4-yl)-amino]-acetic acid], the IC50 is reported as 170 nM.
For `N=C(N)c1ccc(-c2csc(NC3CCN(CC(=O)O)CC3)n2)cc1` [{4-[4-(4-Carbamimidoyl-phenyl)-thiazol-2-ylamino]-piperidin-1-yl}-acetic acid], the IC50 was 42 nM.
Work on `N=C(N)c1ccc(-c2csc(NC3CCN(C(C(=O)O)c4ccccc4)CC3)n2)cc1` (configuration not stated) [{4-[4-(4-Carbamimidoyl-phenyl)-thiazol-2-ylamino]-piperidin-1-yl}-phenyl-acetic acid] yielded an IC50 of 65 nM.
